# Screening results from PubChem.
# KCNK9 block = blocks the human KCNK9 two-pore domain potassium channel | Q9NPC2 | HEK293 KCNK9, FluxOR thallium flux fluorescence; active compounds read low | B-score at 10 µM | 1.2% of 310,000 active | AID 488922;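 active = ratio B-score over 3 SD below the library mean, with starting fluorescence within 5 SD of its mean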;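 also: negative B-score means less thallium flux so channel inhibition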
# Target sequence (Q9NPC2 whole entry, looked up, the tested form may be a part): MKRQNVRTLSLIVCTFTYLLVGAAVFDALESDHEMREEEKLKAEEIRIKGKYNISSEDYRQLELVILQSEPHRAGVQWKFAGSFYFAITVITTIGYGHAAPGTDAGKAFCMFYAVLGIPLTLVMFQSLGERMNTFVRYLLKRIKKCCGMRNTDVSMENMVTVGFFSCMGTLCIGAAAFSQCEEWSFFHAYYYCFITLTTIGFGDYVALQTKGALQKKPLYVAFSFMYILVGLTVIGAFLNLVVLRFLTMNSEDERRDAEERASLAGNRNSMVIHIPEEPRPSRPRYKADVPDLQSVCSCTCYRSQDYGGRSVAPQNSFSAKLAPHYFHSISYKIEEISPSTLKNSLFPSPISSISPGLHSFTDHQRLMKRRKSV
# KCNQ1 pot = potentiates or activates the human KCNQ1 potassium channel | P51787 | AID 2648 | B-score at 10 µM | CHO-K1 KCNQ1, thallium flux FluxOR fluorescence; active compounds read high | 0.35% of 310,000 active;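 active = fluorescence ratio B-score, a plate-corrected score, at least three library SD, with initial intensity B-score within 5 SD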
#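 Test system: CHO-K1 cells stably expressing KCNQ1 / Medium: assay buffer / Also added: depolarizing K+/Tl+ stimulus, K2SO4 and Tl2SO4 each 12.5 mM in 5x stock / Incubation: 90 min dye loading and 20 min compound exposure, both at room temperature / Signal: thallium influx via FluxOR fluorescence, kinetic imaging / Evaluation: B score of baseline-normalized fluorescence ratio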
# KCNK3 inh = human KCNK3 channel inhibition, primary screen; AID 602410; CHO-KCNK3 thallium flux, FluxOR fluorescence; active compounds read low; 0.84% of 340,000 active; B-score at 10 µM; O14649;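 active = B-score under library mean minus 4 SD, starting fluorescence ratio at most library mean plus 5 SD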;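 also: more negative B-score means stronger inhibition of thallium flux through KCNK3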
# hERG protect = compounds protecting human hERG from proarrhythmic drug block | Q12809 | CHO-hERG, FluxOR thallium flux, dofetilide IC70 present | activation (rescue from dofetilide block), less the hit threshold, % at 10 µM | 0.51% of 310,000 active;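 active = activation above the mean of controls blocked by dofetilide plus 5 SD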;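 also: thallium influx through hERG after potassium depolarization seen as dye fluorescence rise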
# KCNQ1 inh = inhibitors of human KCNQ1 potassium channel; 1.3% of 310,000 active; AID 2642; P51787; CHO-K1 KCNQ1, FluxOR thallium flux fluorescence; active compounds read high; B-score at 10 µM;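 active = compounds whose thallium flux B-score, printed positive for inhibition, exceeds three library SD while starting fluorescence stays within three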;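 also: channel opened by potassium depolarization with thallium stimulus after 20 min compound exposure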
# Kir21 inh = blocks the mouse Kir2.1 inward-rectifier potassium channel | AID 1672 | 0.85% of 310,000 active | P35561 | B-score at 10 µM | HEK293-Kir2.1, FluxOR thallium flux fluorescence; active compounds read low;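 active = fluorescence ratio B-score at or below minus 3 SD of library scores, with starting-brightness B-score within 2 SD, cut at about -4.2 in these data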;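 also: channel flux triggered by added potassium and thallium sulfate stimulus; B-score of peak minus minimum fluorescence over baseline after thallium stimulus; more negative B-score means stronger Kir2.1 block with less thallium influx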
# Starred values were filed as active, the others as inactive; i = inactive; nt = not tested or not shown. Compounds with a hit are over-represented: about 3.7% of the library has one in this group of screens.
SMILES,KCNK9 block,KCNQ1 pot,KCNK3 inh,hERG protect,KCNQ1 inh,Kir21 inh
O=C(CSc1nnc(-c2ccc(Cl)cc2)n1Cc1ccco1)Nc1ccc2c(c1)OCCO2,i,i,i,-15.5,i,1.61
CC1(C)Cc2c(ccc3ccccc23)C2=C(C(=O)N3CCCC3)C(=O)C(=O)N21,i,i,i,5.1*,i,0.22
COc1cc(OC)cc(-c2nnc(Nc3nc4c(F)cccc4s3)o2)c1,i,22*,i,5.9*,i,-0.41
O=[N+]([O-])c1ccc(N2CCC(=NOCc3ccc(Cl)cc3)CC2)cc1,i,i,i,-17.7,6*,-1.92
O=[N+]([O-])c1ccc(O)c(/C=N/n2c(-c3ccccc3)n[nH]c2=S)c1,i,i,i,-26.3,7*,-1.85
Cc1ccccc1C(=O)NC(=S)N(C)C1CCCCC1,i,i,i,-4.3,i,2.91
NC(N)=NN=C1CCCCCCCCCCC1,i,i,i,-25.6,7*,-10.6*
CN1CCc2c(sc3c2C(=O)NC(c2ccccc2)N3)C1 (centres undefined),i,i,i,-3.0,i,-0.44
Cc1ccc(C2=CC(C)(c3ccc(C)cc3)Nc3nc(C(F)(F)F)nn32)cc1 (centres undefined),-8.01*,i,i,-3.6,i,0.13
COc1ccc(N(CC(=O)NC2CC3CCC2C3)S(=O)(=O)c2ccc(C)c([N+](=O)[O-])c2)cc1 (centres undefined),i,i,i,-4.7,i,-0.8
Cn1c(O)c(N=Nc2ccccc2)c2ccccc21,i,i,i,0.9,i,1.63
O=S(=O)(Nc1ccc(O)c2ccccc12)c1ccc(Br)cc1,i,i,nt,30.1*,i,0.01
COc1cc2c(cc1OC)-c1nc3ccccc3c(=O)n1C(C)(C)C2,i,i,i,-12.9,i,-1.31
COc1ccc(NC(=O)CN2C(=O)NC(c3ccccc3)(c3ccccc3)C2=O)cc1,i,i,i,-6.1,i,-1.6
CCN1C(=O)[C@@H]2[C@@H](c3ccc(SC4CCCCC4)c(OC)c3)N3CCC[C@@]3(C(=O)OC)[C@@H]2C1=O,nt,nt,i,nt,nt,nt
COc1cc(CNC(C)c2ccccc2)cc(Cl)c1OCC(=O)Nc1ccccc1 (centres undefined),i,i,i,-18.9,i,-9.48*
Cc1ccccc1OCC(=O)N=Nc1c(O)n(C)c2ccccc12,i,8*,i,0.0,i,-1.57
COc1ccc(/C(C)=N/NC(=O)c2cc(C)[nH]n2)c(OC)c1,i,i,i,-4.9,i,0.83
CCCCOc1ccc(Br)cc1/C(C)=N/NC1=NCCN1,i,i,i,-23.8,i,-8.07*
CCN(CC)CCCNc1nc(SC)nc2sc3c(c12)CCN(C)C3,i,i,nt,-3.5,i,2.02
COc1cccc(N2CCN(C3CCCC(C)C3)CC2)c1 (centres undefined),i,i,i,-6.8,i,0.13
Cc1ccc(C(=O)N2CCSCC2)cc1,i,i,i,-9.1,i,0.04
COc1cccc(C=NCC(C)N=Cc2cccc(OC)c2O)c1O (centres undefined),i,i,i,5.2*,i,0.12
OCC(Cc1ccccc1)Nc1c2ccccc2nc2ccccc12 (centres undefined),i,i,i,-20.8,i,-8.64*
C/C(=N\NC(=O)c1ccc(Cl)c(S(=O)(=O)Nc2ccccc2Cl)c1)c1ccncc1,i,i,i,-11.0,i,0.66
SMILES,KCNK9 block,KCNQ1 pot,KCNK3 inh,hERG protect,KCNQ1 inh,Kir21 inh
CON(C)c1nc(OCCNC(=O)OCc2ccc(Cl)cc2Cl)nc(N(C)C)n1,i,i,i,-6.8,i,-4.28*
CC(C)(C)C(=O)NNC(=O)c1cc(C(C)(C)C)nn1Cc1ccccc1,i,i,i,-8.3,i,-0.14
CCc1cc2c(=O)n(CCC(C)C)c(=S)[nH]c2s1,i,35*,i,25.8*,i,1.28
CCC1(c2ccccc2)NC(=O)N(CC(=O)Nc2cc(S(=O)(=O)N3CCCCCC3)ccc2OC)C1=O (centres undefined),i,i,i,-28.2,i,0.11
O=C1NC(=O)/C(=C/c2ccccc2Oc2ccc(Cl)cc2)S1,i,i,i,-10.1,11*,-0.07
OC1(Cc2cc(-c3ccccc3)no2)CCN(CCCc2ccccc2)CC1,i,i,i,-14.0,i,-0.15
COc1ccc(C(=O)c2c(C)c3ccccc3n2CC(O)CNC(C)C)cc1 (centres undefined),i,i,i,-11.5,i,-4.13
O=C(Nc1cccc(S(=O)(=O)N2CCCCC2)c1)c1cc2ccccc2o1,nt,nt,-11.2*,nt,nt,nt
CCOc1ccc(CCNC(=O)COC(=O)C2CC2)cc1OCC,i,i,i,-16.7,i,-0.26
COC(=O)C1=C(C(=O)OC)[C@@H]2N(Cc3ccccc3)c3ccccc3[C@@]23C[C@@H](C(=O)OC)N(C(=O)c2cccs2)C3=N1,-7.93*,i,i,-1.9,i,0.48
CCCCCCCCCS(=O)(=O)N/N=C/c1cccc([N+](=O)[O-])c1,i,i,i,-9.7,8*,0.88
COC(=O)c1ccc(N2CCOCC2)c(NC(=O)c2cccnc2)c1,i,i,i,-11.6,i,-0.08
Cc1ccc(NC(=S)NC(=O)c2sc3ccccc3c2Cl)c(C(=O)O)c1,i,9*,nt,8.6*,i,2.25
NNc1nc2c(F)cccc2s1,i,i,i,-9.0,i,-0.13
Cc1cccc(OCC(O)CN2CCc3ccccc3C2)c1 (centres undefined),i,i,i,-11.0,i,-8.79*
Clc1ccc(OCCOCCN2CCc3ccccc3C2)c(Cl)c1,i,i,i,-18.2,i,-15.2*
O=c1c(Cc2ccc(Cl)cc2)c(O)ccn1Cc1ccccc1,i,i,i,-7.3,i,-0.71
CN(C)c1ccc2c(c1)OC(N)=C(C#N)C2c1cccc(F)c1 (centres undefined),-6.75*,i,-10.8*,-20.8,i,-0.41
CC(C)c1ccccc1OCC(=O)NC1CCCc2ccccc21 (centres undefined),i,i,i,-9.3,i,-6.97*
O=C(NC(=S)Nc1ccc(C(F)(F)F)cc1)c1csnn1,i,141*,i,56.2*,i,0.2
Cc1ccc(SCC(=O)OCC(=O)NCCC2=CCCCC2)cc1,i,i,i,-10.2,i,0.52
CCOc1ccc(/C=N/O)cc1,i,i,i,-6.4,i,-1.74
COC(=O)CN(c1nc(C)cc(OC)n1)S(=O)(=O)c1ccccc1,i,i,i,-3.3,i,-3.16
Cc1ccc(O)c(C(CC(=O)NCc2ccco2)c2ccccc2)c1 (centres undefined),i,i,i,-3.4,i,-2.61
Nc1nonc1-n1nnc(C(=O)N/N=C/c2cccc(Cl)c2Cl)c1CN1CCCC1,i,i,i,40.5*,i,-1.12
COc1cc(OC)cc(C(=O)NC(=S)NNC(=O)[C@H]2C[C@@H]2c2ccccc2)c1,i,15*,i,-17.8,i,0.93
